In one assay the test system is P388. Kind of assay: Cytotoxicity against mouse P388 cells. It counts as functional, cell-based. In a few lines:
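P388 mouse leukemia cells; cytotoxicity reported as IC50 in μg/ml.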

Assay [1] addresses Human immunodeficiency virus type 1 reverse transcriptase (Human immunodeficiency virus 1) (UniProt Q72547). The experiment in a line: Inhibition of HIV1 reverse transcriptase.
A further assay relates to Candida albicans. Kind of assay: Antimicrobial activity against Candida albicans. It counts as functional.

The IC50 is the midpoint of a concentration-inhibition curve. Lower therefore signals greater potency. One may read the MIC as the lowest concentration found to suppress growth. Read a low MIC as inhibition by little substance.

Converted amounts (≈) assume the structure as drawn. The source made the active and inactive calls. The rule behind the calls is not given here. Where only a bound is given, the exact number is not on record here.

Take `COC1=CC(=O)C(C[C@]2(C)[C@@H](C)CC[C@]3(C)C(C)=CCC[C@@H]23)=C(O)C1=O`: the IC50 in the assay on P388 is greater than 20 µg/mL. Also, in assay [1], the outcome was Active.
In the same order, the values of `CC(=O)OC1=C(C[C@]2(C)[C@@H](C)CC[C@]3(C)C(C)=CCC[C@@H]23)C(=O)C=CC1=O` are 10 µg/mL (≈ 27 µM) and “inactive”.
Regarding `CC1=CCC[C@H]2[C@](C)(CC3=C(O)C(=O)C=C(O)C3=O)[C@@H](C)CC[C@]12C`, the IC50 in the assay on P388 was 1.2 µg/mL (≈ 3.48 µM). For the same compound, the lowest concentration to inhibit growth in the assay with Candida albicans (MIC) was 50 µg/mL (≈ 145 µM). The outcome in assay [1] was Active.
In the same order, the values of `CC(=O)Oc1c(O)ccc(O)c1C[C@]1(C)[C@@H](C)CC[C@]2(C)C(C)=CCC[C@@H]12` are less than 0.6 µg/mL, 12.5 µg/mL (≈ 33.6 µM) and “inactive”.
In the assay on P388, `CC1=CCC[C@H]2[C@](C)(CC3=CC(=O)C=C(O)C3=O)[C@@H](C)CC[C@]12C` showed an IC50 of 0.6 µg/mL (≈ 1.83 µM). The same compound came in with an MIC with Candida albicans of 12.5 µg/mL (≈ 38.1 µM). Besides, the result in assay [1] was Active.
Take `CC1=CCC[C@H]2[C@](C)(Cc3c(O)ccc(O)c3O)[C@@H](C)CC[C@]12C`: in assay [1], the outcome was inactive.

The values above are taken from ChEMBL document CHEMBL1158936, “New avarone and avarol derivatives from the marine sponge Dysidea cinerea” (J Nat Prod, 1991).
